Measurements pooled from the literature.
Cell line: A549
Observed: cell growth or viability

O=C(CN1C(=O)/C(=C/c2cccc(O)c2)SC1=S)Nc1ccccc1
inhibition (MTT; 10 µM): 14.5%

CCCCc1nc(Cl)c(CO)n1Cc1ccc(-c2ccccc2-c2nn[nH]n2)cc1
EC50 (MTT; 72 h): 63 µM

COc1ccc2c(c1)C(=NNc1nnc(Cc3ccccc3)c3ccccc13)C(=O)N2
inhibition (30 µM): 13.5%

O=C(CN1C(=O)/C(=C/C2CC2)SC1=S)Nc1ccccc1
inhibition (MTT; 10 µM): 28.9%

COC(C)(C)CCC[C@](C)(O)[C@H]1CC[C@]2(C)[C@@H]1[C@H](O)C[C@@H]1[C@@]3(C)CC[C@H](O)C(C)(C)[C@@H]3CC[C@]12C
IC20 (MTT; 72 h): 0.66 µM

Cn1c(=O)c(NN=C2C(=O)Nc3ccc(F)cc32)nc2ccccc21
inhibition (30 µM): 53.2%

COc1cccc(NC(=O)CN2C(=O)/C(=C/c3ccccc3)SC2=S)c1
inhibition (MTT; 10 µM): 26.3%

O=C(/C=C/c1ccc2c(ccn2S(=O)(=O)c2ccccc2)c1)NO
GI50 (SRB; 48 h): 1 µM

CCn1cc(C(=O)O)c(=O)c2cc(F)c(N3CCNCC3)cc21
GI50 (SRB; 48 h): > 80 µg/mL

CC(C)=CCC[C@](C)(O)[C@H]1CC[C@]2(C)[C@@H]1[C@H](O)C[C@@H]1[C@@]3(C)CC[C@H](O[C@@H]4O[C@H](CO)[C@@H](O)[C@H](O)[C@H]4O[C@@H]4O[C@H](CO)[C@@H](O)[C@H](O)[C@H]4O)C(C)(C)[C@@H]3CC[C@]12C
IC80 (MTT; 72 h): > 100 µM

CCN(CC)CCNC(=O)c1c(C)[nH]c(/C=C2\C(=O)Nc3ccc(F)cc32)c1C
inhibition (30 µM): 85.7%

COC(=O)C1=C(C)NC(C)=C(C(=O)OCCN(C)Cc2ccccc2)C1c1cccc([N+](=O)[O-])c1 (stereo not shown)
viability (CCK-8; 100 µM, 72 h): < 50%

O=C(CN1C(=O)/C(=C/c2cccc(Cl)c2)SC1=S)Nc1ccccc1
inhibition (MTT; 10 µM): 25.9%

CC1=C(C(=O)OC(C)C)C(c2cccc([N+](=O)[O-])c2)C(C(=O)OC2CN(C(c3ccccc3)c3ccccc3)C2)=C(N)N1 (stereo not shown)
viability (CCK-8; 100 µM, 72 h): < 50%

CS(=O)(=O)CCNCc1ccc(-c2ccc3ncnc(Nc4ccc(OCc5cccc(F)c5)c(Cl)c4)c3c2)o1
EC50 (MTT; 72 h): 67 µM

O=C(CN1C(=O)/C(=C/c2ccc(Cl)cc2Cl)SC1=S)Nc1ccccc1
inhibition (MTT; 10 µM): 4.43%

Cn1c(=O)c(NN=C2C(=O)Nc3ccc(Cl)cc32)nc2ccccc21
inhibition (30 µM): 27.1%

COc1cccc(NC(=O)CN2C(=O)/C(=C/C3CC3)SC2=S)c1
inhibition (MTT; 10 µM): 17.2%

CC/C(=C(\c1ccccc1)c1ccc(OCCN(C)C)cc1)c1ccccc1
EC90 (ATP luminescence; 72 h): 26.1 µM
